Data reported in the RNAGym collection of RNA variant scans (doi:10.1126/science.aae0568).
Variants at the floor of the assay were thinned out.

B1: tRNA (parent)
chain: GUUCCGUUGGCGUAAUGGUAACGCGUCUCCCUCCUAAGGAGAAGACUGCGGGUUCGAGUCCCGUACGGAACG

Variants of: B1
Assay: yeast fitness relative to wild type (ratio to wild type); higher = fitter; tRNA-Arg(CCU), competitive growth, 37 C, YPD
How it was run: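 Start and end populations of a pooled competition were compared by 100-nucleotide paired-end sequencing of gene amplicons. The Saccharomyces cerevisiae strains carried tRNA-Arg(CCU) gene variants at the native genomic locus, synthesised with a 3% per-site mutation rate at 69 sites, and competed in YPD at 37°C for 24 hours in six parallel replicates. Darwinian fitness relative to wild type was based on the change in genotype frequencies. Genotypes required ≥ 100 starting reads, and estimates < 0.5 were set to 0.5.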
GUUCCGUUAGCGUAAUGGUAACGCGUCUCCCUCCUACGGAGAAGACUGCGGGUCCGAGUCCCGUACCGAACG [G9A A37C U54C G67C] gave a yeast fitness of no more than 0.5. Work on GUUCCGUUAGCGUAAUGGUAACGCGUCUCCCUCCUAAGGCGAAGACUCCGGGUUCGGGUCCCGUACGGAACG [G9A A40C G48C A57G] yielded a yeast fitness of no more than 0.5. Work on GUUCCGUUAGCGUAAUGGUAACGCGUCUCCCUCCUAAGGAGGAGACUGAGGGUUCGAAUCCCGUACGGAACG [G9A A42G C49A G58A] yielded a yeast fitness of no more than 0.5. Variant GUUCCGUUAGCGUAAUGGUAACGCGUCUCCCUCCUAAGGCGAAGACUGCGGGUCCGAGUCCCGUACGGAACG [G9A A40C U54C] has a yeast fitness of 0.753. Variant GUUCCGUUAGCGUAAUGGUAACGCGUCUCCCUCCUAAGGAGGAGACUGCGGGUUCGAGUCACGUACGGAACG [G9A A42G C61A] has a yeast fitness of 0.611. For GUUCCGUUAGCGUAAUGGUAACGCGUCUCCCUCCUAAGGAGAAGCCUGCGGGAUCGAGUCCCCUACGGAACG [G9A A45C U53A G63C], the yeast fitness was no more than 0.5. With GUUCCGUUAGCGUAAUGGUAACGCGUCUCCCUCCUAAGGAGAAGUCUGCGGGUUCGAGUCCAGUACGGAACG [G9A A45U C62A] the yeast fitness was no more than 0.5. With GUUCCGUUAGCGUAAUGGUAACGCGUCUCCCUCCUAAGGAGAGGACUGCGGGUUCGAGUCCCGUACGGAACG [G9A A43G] the yeast fitness was 0.987. Variant GUUCCGUUAGCGUAAUGGUAACGCGUCUCCCUCCUAAGGAGAAGCCUGCGGGUUCGAGUCCCGCCCGGAACG [G9A A45C U64C A65C] has a yeast fitness of 0.648. For GUUCCGUUAGCGUAAUGGUAACGCGUCUCCCUCCUAAGGAGAGGACUGCGGGUUCGAGACCCGUACGGAACG [G9A A43G U59A], the yeast fitness was 0.535. For GUUCCGUUAGCGUAAUGGUAACGCGUCUCCCUCCUAAGGAGAAGUCUGCGGGUUCGAGUCCCGUACGGAACG [G9A A45U], the yeast fitness was 0.86. GUUCCGUUAGCGUAAUGGUAACGCGUCUCCCUCCUAAGGAGAAGGCUGCGGGUUCGAGUCCCGUACGGAACG [G9A A45G] gave a yeast fitness of 1.01. In the case of GUUCCGUUAGCGUAAUGGUAACGCGUCUCCCUCCUAAGGAGCAGACUGCGGGUUGGAGUCCCGUACGGAACG [G9A A42C C55G], the yeast fitness is reported as no more than 0.5. Variant GUUCCGUUAGCGUAAUGGUAACGCGUCUCCCUCCUAAGGCGAAGACUGCGGGUUCGAGUCCCGUAUGGAACG [G9A A40C C66U] has a yeast fitness of 0.719. GUUCCGUUAGCGUAAUGGUAACGCGUCUCCCUCCUAAGGAGAGGACUGCGGGUUCGAGUCCCAUACGGAACG [G9A A43G G63A] showed a yeast fitness of no more than 0.5. Work on GUUCCGUUAGCGUAAUGGUAACGCGUCUCCCUCCUAAGGAGAAGCGUGCGGGUUCGUGUCCCGUACGGAACG [G9A A45C C46G A57U] yielded a yeast fitness of no more than 0.5. For GUUCCGUUAGCGUAAUGGUAACGCGUCUCCCUCCUAGGGUGAAGACUGAGGGUUCGUGUCCCGUACGGAACG [G9A A37G A40U C49A A57U], the yeast fitness was no more than 0.5. Variant GUUCCGUUAGCGUAAUGGUAACGCGUCUCCCUCCUAAGGAGACGACUGCGGGUUCGAGUCCGGUACGGAACG [G9A A43C C62G] has a yeast fitness of no more than 0.5. Work on GUUCCGUUAGCGUAAUGGUAACGCGUCUCCCUCCUAAGGUGAAGACUGCGCGUUCGAGUCCCGUAUUGAACG [G9A A40U G51C C66U G67U] yielded a yeast fitness of no more than 0.5. GUUCCGUUAGCGUAAUGGUAACGCGUCUCCCUCCUACGGAGACGACUGCGGGUUCGAGUCCCGUACGGAACG [G9A A37C A43C] showed a yeast fitness of 0.524. Work on GUUCCGUUAGCGUAAUGGUAACGCGUCUCCCUCCUAAGGAGAAGACUGCGGGUUCGGGUCCCGUACAGAACG [G9A A57G G67A] yielded a yeast fitness of 0.558. For GUUCCGUUAGCGUAAUGGUAACGCGUCUCCCUCCUAAGGGGAAGACUGCGGGUUCGAGUCCCGUAUGGAACG [G9A A40G C66U], the yeast fitness was no more than 0.5. Work on GUUCCGUUAGCGUAAUGGUAACGCGUCUCCCUCCUAAGGAGACGACUGCGGGUUCGUGUCCCGUACGGAACG [G9A A43C A57U] yielded a yeast fitness of no more than 0.5. GUUCCGUUAGCGUAAUGGUAACGCGUCUCCCUCCUAAGGAGACGACUGCGGGUUCGCGUCCCGUACGGAACG [G9A A43C A57C] gave a yeast fitness of 0.569. GUUCCGUUAGCGUAAUGGUAACGCGUCUCCCUCCUAAGGAGACGACUGCGGGUUCGUGUCCCGUAUGGAACG [G9A A43C A57U C66U] gave a yeast fitness of 0.516. With GUUCCGUUAGCGUAAUGGUAACGCGUCUCCCUCCUUAGAAGAAGACUGCGGGUACGAGUCCCGUACGGAACG [G9A A36U G39A U54A] the yeast fitness was no more than 0.5. For GUUCCGUUAGCGUAAUGGUAACGCGUCUCCCUCCUAAGGAGAAGACUGCGGGUUCGUGUCCCGUCCGGCACG [G9A A57U A65C A69C], the yeast fitness was no more than 0.5. GUUCCGUUAGCGUAAUGGUAACGCGUCUCCCUCCUAAGGAGAAGACUGCGGGUUCGUGUCCCGUACGGAACG [G9A A57U] gave a yeast fitness of 0.672. Variant GUUCCGUUAGCGUAAUGGUAACGCGUCUCCCUCCUAAGGCGAAGGCUGCGGGUUCGGGUCCCGUACGGAACG [G9A A40C A45G A57G] has a yeast fitness of no more than 0.5. With GUUCCGUUAGCGUAAUGGUAACGCGUCUCCCUCCUAAGGAGAUGACUGUGGGUUCGAGUCCCGUACGGAACG [G9A A43U C49U] the yeast fitness was 0.744. Variant GUUCCGUUAGCGUAAUGGUAACGCGUCUCCCUCCUAAGGAGAAGACUGCGGGUUCGUGUCCCGUUCGGAACG [G9A A57U A65U] has a yeast fitness of 0.532. Work on GUUCCGUUAGCGUAAUGGUAACGCGUCUCCCUCCUACGGAGAAGACUGCGGGUUCGAGUCCCGUACGGAACG [G9A A37C] yielded a yeast fitness of 0.918. With GUUCCGUUAGCGUAAUGGUAACGCGUCUCCCUCCUAAGGGGAAGACUGCGGGUUCGAGUUCCGUACGGAACG [G9A A40G C60U] the yeast fitness was no more than 0.5. Work on GUUCCGUUAGCGUAAUGGUAACGCGUCUCCCUCCUAAGGAGACGACUGCGGGUUCGAGUCCCGUACGGUCCG [G9A A43C A69U A70C] yielded a yeast fitness of 0.782. Work on GUUCCGUUAGCGUAAUGGUAACGCGUCUCCCUCCUACGGAGAAGACUGCGGGUUCGAGUCCCGUACCGAACG [G9A A37C G67C] yielded a yeast fitness of no more than 0.5. Variant GUUCCGUUAGCGUAAUGGUAACGCGUCUCCCUCCUUAGAAGAAGACUGCGGGUUCGGGUCCCGUACGGCACG [G9A A36U G39A A57G A69C] has a yeast fitness of no more than 0.5. Variant GUUCCGUUAGCGUAAUGGUAACGCGUCUCCCUCCUAAGGAGAAGGCUGCGGGUUCGAGUCCCGUACGCAACG [G9A A45G G68C] has a yeast fitness of 0.543. In the case of GUUCCGUUAGCGUAAUGGUAACGCGUCUCCCUCCUAAGGAGAAGUCUGCAGGUUCGACUCCCGUACGGAACG [G9A A45U G50A G58C], the yeast fitness is reported as 0.975.
